Assay results taken from ChEMBL document CHEMBL1138398, “Design and synthesis of novel bis(L-amino acid) ester prodrugs of 9-[2-(phosphonomethoxy)ethyl]adenine (PMEA) with improved anti-HBV activity” (Bioorg Med Chem Lett, 2007).

Assays:
[1] = tested on: Hepatitis B virus; experiment: Antiviral activity against HBV assessed as inhibition of cytoplasmic HBV-DNA synthesis; format: functional, organism-based
Summary of the method: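 Run in HepG2 2.2.15 cells; EC50 taken as the concentration giving 50% inhibition of cytoplasmic HBV-DNA synthesis.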

[2] = tested on: HepG2; experiment: Cytotoxicity against HepG2 2.2.15 cells; format: functional; details: Homo sapiens
Summary of the method: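 HepG2 2.2.15 cells exposed to compound; CC50 defined as the concentration causing 50% extinction of the cells.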

[3] = Selectivity index, ratio of CC50 for HepG2 2.2.15 cells to EC50 for HBV; format: functional
Summary of the method: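 In HepG2 2.2.15 cells: SI calculated as CC50 (50% extinction of the cells) divided by EC50 (50% inhibition of cytoplasmic HBV-DNA synthesis).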

[4] = Metabolic stability assessed as half life in human plasma; format: ADME, cell-free

| Compound | EC50 [1] [µM] | CC50 [2] [µM] | Ratio CC50/EC50 [3] | half-life [4] [h] |
| --- | --- | --- | --- | --- |
| CC(C)C[C@H](N)C(=O)SCCOP(=O)(COCCn1cnc2c(N)ncnc21)OCCSC(=O)[C@@H](N)CC(C)C.Cl | 0.211 | 3410 | 16129 |  |
| CC(C)[C@H](N)C(=O)OCOP(=O)(COCCn1cnc2c(N)ncnc21)OCOC(=O)[C@@H](N)C(C)C.Cl | 0.304 | 3380 | 11094 |  |
| Cl.Nc1ncnc2c1ncn2CCOCP(=O)(OCCOC(=O)[C@@H](N)Cc1ccccc1)OCCOC(=O)[C@@H](N)Cc1ccccc1 | 0.311 | 2590 | 8354 | 0.25 |
| CC(C)(C)C(=O)OCOP(=O)(COCCn1cnc2c(N)ncnc21)OCOC(=O)C(C)(C)C.Cl | 0.517 | 540 | 1044 | 0.75 |
| Cl.Nc1ccn([C@@H]2CS[C@H](CO)O2)c(=O)n1 | 0.0807 | 230 | 2850 |  |
| CC(C)[C@H](N)C(=O)OCCOP(=O)(COCCn1cnc2c(N)ncnc21)OCCOC(=O)[C@@H](N)C(C)C.Cl | 1.31 | 2590 | 1974 | 2 |
| Cl.Nc1ncnc2c1ncn2CCOCP(=O)(OCOC(=O)[C@@H](N)Cc1ccccc1)OCOC(=O)[C@@H](N)Cc1ccccc1 | 0.659 |  | 23312 |  |
| CC(C)[C@H](N)C(=O)SCCOP(=O)(COCCn1cnc2c(N)ncnc21)OCCSC(=O)[C@@H](N)C(C)C.Cl | 0.752 |  | 38167 |  |
| C[C@H](N)C(=O)OCCOP(=O)(COCCn1cnc2c(N)ncnc21)OCCOC(=O)[C@H](C)N.Cl | 12.5 | 1840 | 146 |  |
| CC(C)C[C@H](N)C(=O)OCOP(=O)(COCCn1cnc2c(N)ncnc21)OCOC(=O)[C@@H](N)CC(C)C.Cl | 0.341 | 8560 | 25111 |  |
| CC(C)C[C@H](N)C(=O)OCCOP(=O)(COCCn1cnc2c(N)ncnc21)OCCOC(=O)[C@@H](N)CC(C)C.Cl | 0.0952 | 6640 | 69523 | 4.5 |
| Cl.Nc1ncnc2c1ncn2CCOCP(=O)(OCCSC(=O)[C@@H](N)Cc1ccccc1)OCCSC(=O)[C@@H](N)Cc1ccccc1 | 0.208 |  | 52727 |  |
| C[C@H](N)C(=O)SCCOP(=O)(COCCn1cnc2c(N)ncnc21)OCCSC(=O)[C@H](C)N.Cl | 1.56 | 2420 | 1548 |  |
| Cl.NCC(=O)SCCOP(=O)(COCCn1cnc2c(N)ncnc21)OCCSC(=O)CN | 10.2 | 259 | 25 |  |
